Assay results reported in ChEMBL document CHEMBL1137389, “Synthesis and biological properties of novel, uracil-containing histone deacetylase inhibitors” (J Med Chem, 2006).
The source made the active and inactive calls. The rule behind the calls is not given here.

Assays:
Histone deacetylase 1 = Histone deacetylase 1 (Mus musculus, UniProt O09106); experiment: Inhibition of mouse HDAC1
U-937 [1] = experiment: Induction of alpha-tubulin acetylation in U937 cells by Western blot analysis; type: functional, cell-based; settings: Homo sapiens
Procedure, shortened: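 Western blot of U937 total protein extracts (25 µg) on 10% polyacrylamide gel, probed for acetylated alpha-tubulin (1:500); total ERKs used as loading control.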

[2] = target: Histone deacetylase 4 (Homo sapiens) (UniProt P56524); experiment: Inhibition of HDAC4 in ZR75.1 cell at 5 uM; settings: ZR-75-1
Sequence of Histone deacetylase 4 (Homo sapiens) (P56524 whole entry): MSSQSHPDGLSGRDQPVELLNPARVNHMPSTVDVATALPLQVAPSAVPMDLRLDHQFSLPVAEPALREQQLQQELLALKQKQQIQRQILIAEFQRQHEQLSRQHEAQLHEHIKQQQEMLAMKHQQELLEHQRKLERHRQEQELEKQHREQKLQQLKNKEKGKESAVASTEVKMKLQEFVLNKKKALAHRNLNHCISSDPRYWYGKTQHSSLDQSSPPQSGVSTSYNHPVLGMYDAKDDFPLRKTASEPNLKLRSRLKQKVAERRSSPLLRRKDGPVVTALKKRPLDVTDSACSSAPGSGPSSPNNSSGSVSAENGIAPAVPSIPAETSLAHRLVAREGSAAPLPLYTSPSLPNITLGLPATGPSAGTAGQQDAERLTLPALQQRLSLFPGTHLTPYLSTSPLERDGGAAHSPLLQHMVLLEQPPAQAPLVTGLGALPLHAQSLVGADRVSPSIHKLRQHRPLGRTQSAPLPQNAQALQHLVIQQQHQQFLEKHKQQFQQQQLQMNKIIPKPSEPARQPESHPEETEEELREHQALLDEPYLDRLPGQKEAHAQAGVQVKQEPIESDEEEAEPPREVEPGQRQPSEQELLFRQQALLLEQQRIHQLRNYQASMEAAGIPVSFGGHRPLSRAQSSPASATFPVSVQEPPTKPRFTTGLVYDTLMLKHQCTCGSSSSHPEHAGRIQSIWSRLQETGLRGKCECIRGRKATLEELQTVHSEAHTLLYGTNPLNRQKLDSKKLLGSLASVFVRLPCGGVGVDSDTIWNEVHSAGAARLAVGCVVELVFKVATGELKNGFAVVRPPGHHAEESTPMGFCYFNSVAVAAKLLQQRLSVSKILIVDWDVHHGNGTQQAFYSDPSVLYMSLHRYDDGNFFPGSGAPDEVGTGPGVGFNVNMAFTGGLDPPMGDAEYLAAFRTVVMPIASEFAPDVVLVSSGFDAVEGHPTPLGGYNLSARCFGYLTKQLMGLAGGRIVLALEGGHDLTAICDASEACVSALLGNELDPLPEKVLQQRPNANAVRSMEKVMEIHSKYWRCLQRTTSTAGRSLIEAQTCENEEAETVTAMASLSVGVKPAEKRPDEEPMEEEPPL
Procedure, shortened: (§1)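 HDAC4 immunoprecipitated overnight at 4 °C from ZR-75.1 breast cancer lysates (1000 µg extract, anti-HDAC4; IgG negative control); 10 µL IP incubated overnight at 37 °C with 120 000 CPM [3H]acetyl-histone H4 peptide on streptavidin beads in HDAC buffer ± inhibitor (5 µM); scintillation counting; quadruplicate.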

U-937 [3] = experiment: Induction of apoptosis in U937 cells at 5 uM by AnnexinV/PI double staining; type: functional
Procedure, shortened: (§2)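 U937 cells exposed 48 h at 1 or 5 µM; apoptosis read by Annexin V/propidium iodide double staining and FACS.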

U-937 [4] = experiment: Induction of H3 histone acetylation in U937 cells by Western blot analysis at 5 uM; type: functional, cell-based; settings: Homo sapiens
[5] = target: Histone deacetylase 1 (Homo sapiens) (UniProt Q13547); experiment: Inhibition of HDAC1 in U937 cell at 5 uM; settings: U-937
Sequence of Histone deacetylase 1 (Homo sapiens) (Q13547 whole entry): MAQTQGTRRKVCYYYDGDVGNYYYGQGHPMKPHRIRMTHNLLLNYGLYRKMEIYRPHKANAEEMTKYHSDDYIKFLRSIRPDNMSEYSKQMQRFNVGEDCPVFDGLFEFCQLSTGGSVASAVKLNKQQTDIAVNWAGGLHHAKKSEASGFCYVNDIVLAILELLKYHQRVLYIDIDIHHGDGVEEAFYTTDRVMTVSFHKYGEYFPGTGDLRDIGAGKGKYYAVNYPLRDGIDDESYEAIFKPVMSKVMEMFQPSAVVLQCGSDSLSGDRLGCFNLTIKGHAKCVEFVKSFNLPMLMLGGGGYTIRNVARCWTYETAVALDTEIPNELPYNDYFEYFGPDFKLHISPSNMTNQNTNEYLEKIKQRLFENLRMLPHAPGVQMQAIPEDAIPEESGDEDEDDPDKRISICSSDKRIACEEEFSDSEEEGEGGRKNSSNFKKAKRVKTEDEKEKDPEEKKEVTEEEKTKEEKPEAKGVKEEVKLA
Procedure, shortened: as §1, with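 “HDAC1” for “HDAC4”, “U937” for “ZR-75.1 breast cancer”, “anti-HDAC1;” for “anti-HDAC4;”, “µM); released radioactivity by” for “µM);”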

Histone deacetylase HD2 = target: T1, Histone deacetylase HD2 (Zea mays, UniProt Q94F81); experiment: Inhibition of maize HD2
T1 sequence (Q94F81 whole entry): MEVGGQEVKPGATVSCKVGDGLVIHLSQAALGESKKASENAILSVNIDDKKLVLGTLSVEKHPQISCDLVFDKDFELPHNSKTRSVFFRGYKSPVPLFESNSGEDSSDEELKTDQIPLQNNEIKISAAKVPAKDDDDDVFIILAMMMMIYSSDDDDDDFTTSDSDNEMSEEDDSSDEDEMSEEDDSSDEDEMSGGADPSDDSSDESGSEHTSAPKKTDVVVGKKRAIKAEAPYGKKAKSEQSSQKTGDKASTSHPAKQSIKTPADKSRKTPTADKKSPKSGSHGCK

Histone deacetylase HD1B = Histone deacetylase HD1B (Zea mays, UniProt Q9ZTP8); experiment: Inhibition of maize HD1B
Sequence of Histone deacetylase HD1B (Q9ZTP8 whole entry): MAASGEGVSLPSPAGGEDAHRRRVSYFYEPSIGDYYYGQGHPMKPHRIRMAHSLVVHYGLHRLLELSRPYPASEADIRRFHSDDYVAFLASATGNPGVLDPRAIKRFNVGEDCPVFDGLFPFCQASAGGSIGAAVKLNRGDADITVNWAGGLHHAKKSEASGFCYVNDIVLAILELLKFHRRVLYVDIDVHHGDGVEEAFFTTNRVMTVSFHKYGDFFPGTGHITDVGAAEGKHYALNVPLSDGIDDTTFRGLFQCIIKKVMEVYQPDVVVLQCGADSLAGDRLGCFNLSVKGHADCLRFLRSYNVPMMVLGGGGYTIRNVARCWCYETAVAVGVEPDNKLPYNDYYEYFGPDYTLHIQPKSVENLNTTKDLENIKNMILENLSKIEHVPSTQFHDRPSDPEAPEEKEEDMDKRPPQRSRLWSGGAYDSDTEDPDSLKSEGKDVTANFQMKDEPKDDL

U-937 [6] = experiment: Cell cycle arrest in U937 cells by accumulation at S/G2/M phase at 5 uM after 24 hrs; settings: Homo sapiens
U-937 [7] = experiment: Induction of granulocytic differentiation of U937 cells measured as CD11c expression level after 48 hrs at 5 uM; type: functional, Homo sapiens
Procedure, shortened: (§3)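 Granulocytic differentiation: U937 cells treated 48 h at 1 or 5 µM, stained with PE-conjugated anti-CD11c (PE mouse IgG1 control) 30 min at 4 °C in dark, resuspended in PBS with PI 0.25 µg/mL; FACS, PI-positive cells excluded; percent CD11c-positive PI-negative cells reported.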

U-937 [8] = experiment: Induction of granulocytic differentiation of U937 cells measured as CD11c expression level after 48 hrs at 1 uM; type: functional, Homo sapiens; procedure, shortened: as §3
U-937 [9] = experiment: Antiproliferative activity against U937 cells at 5 uM; type: functional, cell-based; settings: Homo sapiens
Procedure, shortened: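 U937 cells seeded at 200 000 cells/mL in RPMI/10% FCS with vehicle or inhibitor at 5 µM; living cells counted every 24 h by Trypan Blue exclusion; data plotted after three days; triplicate.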

U-937 [10] = experiment: Cell cycle arrest in U937 cells by accumulation at G1 phase at 1 uM after 24 hrs; type: functional, cell-based; settings: Homo sapiens
Procedure, shortened: (§4)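 U937 cells (RPMI, 10% FCS, kept at 200 000 cells/mL) treated 24 h at 1 or 5 µM (DMSO stocks); 2.5 × 10^5 cells resuspended in hypotonic buffer (0.1% Triton X-100, 0.1% sodium citrate, 50 µg/mL PI, RNAse A), 30 min dark; DNA content by flow cytometry; experiments performed three times.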

U-937 [11] = experiment: Cell cycle arrest in U937 cells by accumulation at G1 phase at 5 uM after 24 hrs; type: functional, cell-based; settings: Homo sapiens; procedure, shortened: as §4
Zea mays [12] = experiment: Selectivity for HD1A class II HDAC over HD1B class I HDAC
U-937 [13] = experiment: Induction of apoptosis in U937 cells at 1 uM by AnnexinV/PI double satining; type: functional, Homo sapiens; procedure, shortened: as §2
[14] = target: Histone deacetylase HD1B (Zea mays) (UniProt Q9ZTP8); experiment: Inhibition of maize HD1B at 20.9 uM
Sequence of Histone deacetylase HD1B (Zea mays) (Q9ZTP8 as listed by the source): as the sequence (Q9ZTP8 whole entry) above

Zea mays [15] = experiment: Inhibition of maize HD1A at 20.9 uM
[16] = target: T2, Histone deacetylase HD2 (Zea mays) (UniProt Q94F81); experiment: Inhibition of maize HD2 at 20.9 uM
T2 sequence (whole entry): T1 sequence (Q94F81 whole entry)

Sequence of Histone deacetylase 1 (O09106 whole entry): as the sequence (Q13547 whole entry) above, with R8K, D399E, E424D counted along it

SMILES | IC50 (Histone deacetylase HD2) | IC50 (Histone deacetylase HD1B) | also measured
O=C(CCCCSc1nc(-c2ccccc2)cc(=O)[nH]1)NO | 8 nM | 10 nM | IC50 (Histone deacetylase 1): 40 nM; Activity (U-937 [1]): Active; inhibition [2]: 0%; Activity (U-937 [3]; Homo sapiens): inactive; Activity (U-937 [4]): Active; inhibition [5]: 46%
CCC(c1ccccc1)c1cc(=O)[nH]c(SCCCCCC(=O)NO)n1 (stereo not drawn) | 32 nM | 31 nM | 
O=C(CCCSc1nc(O)cc(-c2ccccc2)n1)NO | 27 nM | 31 nM | 
CC(/C=C/C(=O)NO)=C\[C@@H](C)C(=O)c1ccc(N(C)C)cc1 [TRICHOSTATIN] |  | 0.4 nM | 
O=C(CCCSc1nc(O)cc(CCc2ccccc2)n1)NO | 205 nM | 170 nM | 
O=C(/C=C/c1ccccc1CSc1nc(O)cc(Cc2ccccc2)n1)NO | 760 nM | 1060 nM | 
O=C(CCCCCCC(=O)Nc1ccccc1)NO [VORINOSTAT] |  |  | Activity (U-937 [6]): Active; Activity (U-937 [7]): 32%; Activity (U-937 [8]): 48%; Activity (U-937 [3]): 98%
O=C(/C=C/c1ccc(CSc2nc(O)cc(Cc3ccccc3)n2)cc1)NO | 80 nM | 73 nM | Activity (U-937 [7]): 33%; IC50 (Histone deacetylase 1): 110 nM; Activity (U-937 [8]): 30%; Activity (U-937 [3]; Homo sapiens): inactive
O=C(/C=C/c1cccc(CSc2nc(O)cc(-c3ccccc3)n2)c1)NO | 17 nM | 64 nM | Activity (U-937 [9]): Active; Activity (U-937 [7]): 33%; IC50 (Histone deacetylase 1): 57 nM; Activity (U-937 [10]): Active; Activity (U-937 [11]): Active; Activity (U-937 [3]; Homo sapiens): inactive; Activity (U-937 [4]): Active
O=C(CCSc1nc(-c2ccccc2)cc(=O)[nH]1)NO | 822 nM | 890 nM | 
O=C(CCCCCSc1nc(C(c2ccccc2)c2ccccc2)cc(=O)[nH]1)NO | 52 nM | 58 nM | 
O=C(CCCCCCSc1nc(-c2ccccc2)cc(=O)[nH]1)NO | 38 nM | 48 nM | 
O=C(CCCCCSc1nc(O)cc(C(c2ccccc2)c2ccccc2)n1)NO |  |  | Activity (U-937 [3]; Homo sapiens): inactive
O=C(CCCCCCCSc1nc(CCc2ccccc2)cc(=O)[nH]1)NO | 90 nM | 62 nM | 
O=C(CCCCCCCSc1nc(-c2ccccc2)cc(=O)[nH]1)NO | 42 nM | 89 nM | 
O=C(CCCCCCSc1nc(O)cc(-c2ccccc2)n1)NO |  |  | Selectivity ratio (Zea mays [12]): > 3

SMILES | IC50 (Histone deacetylase HD2) | IC50 (Histone deacetylase HD1B) | also measured
O=C(/C=C/Sc1nc(O)cc(CCc2ccccc2)n1)NO | 41000 nM | 96000 nM | 
O=C(/C=C/c1ccc(CSc2nc(O)cc(-c3ccccc3)n2)cc1)NO | 23 nM | 112 nM | Activity (U-937 [13]): 8.8%; Activity (U-937 [9]): Active; Activity (U-937 [7]): 46%; IC50 (Histone deacetylase 1): 34 nM; Activity (U-937 [11]): Active; Activity (U-937 [8]): 42.5%; inhibition [2]: 14%; Activity (U-937 [3]; Homo sapiens): inactive; Activity (U-937 [4]): Active; inhibition [5]: 94%
CC(c1ccccc1)c1cc(=O)[nH]c(SCCCCCC(=O)NO)n1 (stereo not drawn) | 9 nM | 92 nM | IC50 (Histone deacetylase 1): 121 nM
O=C(CCCCCCCSc1nc(O)cc(-c2ccccc2)n1)NO |  |  | Selectivity ratio (Zea mays [12]): > 3
O=C(CCCCCSc1nc(Cc2ccccc2)cc(=O)[nH]1)NO |  | 18 nM | Activity (U-937 [7]): 30%; IC50 (Histone deacetylase 1): 103 nM; Activity (U-937 [3]; Homo sapiens): inactive
O=C(CCCCSc1nc(CCc2ccccc2)cc(=O)[nH]1)NO | 40 nM | 46 nM | 
O=C(CCCCSc1nc(O)cc(CCc2ccccc2)n1)NO |  |  | Selectivity ratio (Zea mays [12]): > 3
O=C(/C=C/Sc1nc(O)cc(-c2ccccc2)n1)NO |  |  | inhibition [14]: 0%; inhibition (Zea mays [15]): 0%; inhibition [16]: 0%
O=C(/C=C/c1cccc(CSc2nc(O)cc(Cc3ccccc3)n2)c1)NO | 41 nM | 42 nM | Activity (U-937 [13]): 8%; IC50 (Histone deacetylase 1): 90 nM; Activity (U-937 [3]; Homo sapiens): inactive
COC(c1ccccc1)c1cc(O)nc(SCCCCCC(=O)NO)n1 (stereo not drawn) | 82 nM | 79 nM | 
O=C(CCSc1nc(O)cc(CCc2ccccc2)n1)NO | 37 nM | 60 nM | 
O=C(/C=C/c1ccccc1CSc1nc(O)cc(-c2ccccc2)n1)NO | 367 nM | 780 nM | 
O=C(CCCCCCSc1nc(CCc2ccccc2)cc(=O)[nH]1)NO | 83 nM | 62 nM | 
O=C(CCCCCSc1nc(-c2ccccc2)cc(=O)[nH]1)NO |  | 19 nM | Selectivity ratio (Zea mays [12]): > 3
O=C(CCCCCSc1nc(C2(c3ccccc3)CC2)cc(=O)[nH]1)NO | 62 nM | 47 nM | 
